By inhibition is commonly meant the change of the read-out against control, counted positive when it falls. One may read the pIC50 as the IC50 on a negative log10 scale, so that one unit is a factor of ten.

pIC50: −log10 of the molar value. Activity calls are given as the source filed them. No cut-off for these calls is given here.

For one compound, inhibition and IC50 results are on record in ChEMBL document CHEMBL5247576, “Modulation of autophagy by the novel mitochondrial complex I inhibitor Authipyrin” (Bioorg Med Chem, 2019).

Test [1] concerns T1, Discoidin domain-containing receptor 2 (Homo sapiens), Q16832 [N456S].
T1 sequence (whole entry): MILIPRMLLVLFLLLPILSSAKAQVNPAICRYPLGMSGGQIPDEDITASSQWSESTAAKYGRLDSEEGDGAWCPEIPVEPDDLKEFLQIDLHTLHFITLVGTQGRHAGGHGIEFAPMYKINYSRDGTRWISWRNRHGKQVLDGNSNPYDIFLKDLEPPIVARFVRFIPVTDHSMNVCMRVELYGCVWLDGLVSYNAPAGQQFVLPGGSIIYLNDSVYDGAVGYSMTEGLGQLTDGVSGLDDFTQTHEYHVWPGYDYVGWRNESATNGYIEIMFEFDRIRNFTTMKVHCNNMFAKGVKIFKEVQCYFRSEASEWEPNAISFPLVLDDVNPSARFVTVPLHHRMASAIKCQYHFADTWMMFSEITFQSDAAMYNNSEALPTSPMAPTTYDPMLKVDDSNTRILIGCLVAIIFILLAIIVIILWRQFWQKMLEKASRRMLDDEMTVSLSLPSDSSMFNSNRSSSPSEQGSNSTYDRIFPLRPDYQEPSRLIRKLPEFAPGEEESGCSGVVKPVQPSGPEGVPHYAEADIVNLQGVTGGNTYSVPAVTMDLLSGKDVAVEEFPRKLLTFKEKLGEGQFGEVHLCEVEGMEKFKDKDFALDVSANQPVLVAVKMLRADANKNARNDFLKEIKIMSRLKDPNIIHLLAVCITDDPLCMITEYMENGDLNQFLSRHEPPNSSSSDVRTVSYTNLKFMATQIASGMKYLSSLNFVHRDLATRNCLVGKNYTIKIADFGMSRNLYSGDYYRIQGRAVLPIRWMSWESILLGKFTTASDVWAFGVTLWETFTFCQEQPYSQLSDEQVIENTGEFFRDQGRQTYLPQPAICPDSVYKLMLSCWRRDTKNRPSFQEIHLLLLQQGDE
The test is described as follows: Inhibition of GST/His-tagged human recombinant DDR2 N456S mutant (422 to 855 residues) expressed in baculovirus expression system relative to control. The settings on record: concentration not given here.

Test [2] concerns the target T2, Serine/threonine-protein kinase haspin (Homo sapiens) (UniProt Q8TF76).
T2 sequence (whole entry): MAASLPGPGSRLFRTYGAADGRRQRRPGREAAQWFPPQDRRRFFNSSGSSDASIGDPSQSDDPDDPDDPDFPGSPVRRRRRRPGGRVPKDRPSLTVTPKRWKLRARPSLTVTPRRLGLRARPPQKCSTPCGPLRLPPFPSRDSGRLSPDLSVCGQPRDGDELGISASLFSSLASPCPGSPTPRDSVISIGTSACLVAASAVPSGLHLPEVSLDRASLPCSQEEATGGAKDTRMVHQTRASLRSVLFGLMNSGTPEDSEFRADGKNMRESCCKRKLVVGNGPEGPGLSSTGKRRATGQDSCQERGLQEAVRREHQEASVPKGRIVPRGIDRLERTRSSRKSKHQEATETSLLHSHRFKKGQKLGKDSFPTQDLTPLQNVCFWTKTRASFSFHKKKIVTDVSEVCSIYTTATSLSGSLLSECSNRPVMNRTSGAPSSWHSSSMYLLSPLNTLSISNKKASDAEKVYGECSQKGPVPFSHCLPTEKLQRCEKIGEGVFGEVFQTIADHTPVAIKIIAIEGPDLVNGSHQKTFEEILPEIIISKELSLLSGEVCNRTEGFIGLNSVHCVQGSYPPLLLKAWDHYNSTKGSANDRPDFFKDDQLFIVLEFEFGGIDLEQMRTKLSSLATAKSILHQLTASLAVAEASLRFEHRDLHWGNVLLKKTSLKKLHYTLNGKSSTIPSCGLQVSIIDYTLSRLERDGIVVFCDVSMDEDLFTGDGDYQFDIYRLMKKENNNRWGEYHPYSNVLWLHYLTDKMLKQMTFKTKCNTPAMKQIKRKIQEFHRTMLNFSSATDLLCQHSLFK
The test is described as follows: Inhibition of GST-tagged human recombinant haspin (471 to 798 residues) expressed in insect cells at 1 uM relative to control. The method, boiled down: (§1)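 Single-point kinase profiling run at 1 μM compound against a full kinase panel. Values are percent inhibition of kinase activity.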

In test [3] the target is T2, Serine/threonine-protein kinase haspin (Homo sapiens). The test is described as follows: Inhibition of GST-tagged human recombinant haspin (471 to 798 residues) expressed in insect cells relative to control. The settings on record: concentration not given here. The procedure, abridged:
(§2)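 Follow-up on kinases showing more than 50% single-point inhibition. Each kinase was screened against decreasing compound concentrations, with a top concentration of 1 μM, to derive the IC50. Percent inhibition was also reported from this dose-response series.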

For test [4], the target named is T3, Serine/threonine-protein kinase haspin (Homo sapiens, UniProt Q8TF76).
T3 sequence (Q8TF76 whole entry): T2 sequence (whole entry)
The test is described as follows: Inhibition of GST-tagged human recombinant haspin (471 to 798 residues) expressed in insect cells. The method, boiled down: as §2

Another test relates to HeLa. The test is described as follows: Inhibition of starvation-induced autophagy in human HeLa cells assessed as reduction of LC3-II lipidation at 1 uM in presence of chloroquine by immunoblotting analysis. In kind it is functional, cell-based. The method, boiled down:
(§3)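 Cells were starved in EBSS for the indicated times, with or without chloroquine (50 μM) and compound (1 μM). Cells were then lysed and LC3 lipidation was assessed by immunoblot. n = 3.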

The species named for another test is Bos taurus. The test is described as follows: Inhibition of NADH-Coenyme Q reductase in bovine heart mitochondria. Conditions: dose 0.3-10 µM. The method, boiled down:
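Isolated bovine heart mitochondria were assayed for NADH-coenzyme Q reductase activity across a dose range of compound. Rotenone served as the control inhibitor. Data are mean ± SD, n = 2.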

In test [5] the target is Cyclin-dependent kinase 19 (Homo sapiens) (UniProt Q9BWU1). The test is described as follows: Inhibition of GST-tagged human recombinant CDK11 (1 to 795 residues) expressed in baculovirus expression system relative to control. Conditions: concentration not given here. The procedure, abridged: as §2
In a further test the test system is HEK-293T. The test is described as follows: Inhibition of starvation-induced autophagy in human HEK293T cells assessed as reduction of LC3-II lipidation at 1 uM in presence of chloroquine by immunoblotting analysis. Format: functional, cell-based. The method, boiled down: as §3
In general terms: Immunoblotting shows a protein as a band on a membrane.

Test [6] relates to MCF7. The test is described as follows: Inhibition of mitochondrial complex II in human MCF7 cells expressing LC3 by Seahorse XF plasma membrane permeabilizer analysis. Format: cell membranes. The procedure, abridged:
(§4)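 MCF7/LC3 cells were permeabilized with plasma membrane permeabilizer, then given DMSO, compound (1 μM) or a complex-specific control inhibitor together with that complex's substrates. Oligomycin and antimycin A injections followed. Oxygen consumption rate was read on a Seahorse XF analyzer. Data are mean ± SD, n = 3.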

Test [7] deals with T4, Inactive tyrosine-protein kinase PEAK1 (Homo sapiens, UniProt Q9H792). The test is described as follows: Inhibition of PEAK1 (unknown origin). The method, boiled down:
as §2

Test [8] relates to MCF7. The test is described as follows: Inhibition of mitochondrial complex I in human MCF7 cells expressing LC3 by Seahorse XF plasma membrane permeabilizer analysis. Format: cell membranes. The method, boiled down: as §4
The target of test [9] is T4, Inactive tyrosine-protein kinase PEAK1. The test is described as follows: Inhibition of PEAK1 (unknown origin) relative to control. Conditions: concentration not given here. The method, boiled down: as §2
In test [10] the target is Discoidin domain-containing receptor 2 (Homo sapiens, UniProt Q16832, N456S). The test is described as follows: Inhibition of GST/His-tagged human recombinant DDR2 N456S mutant (422 to 855 residues) expressed in baculovirus expression system. The method, boiled down:
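Kinase profiling panel (SelectScreen). The kinase was tested against decreasing concentrations of the compound, starting at a highest concentration of 1 μM, and IC50 was derived from the dose-response.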

Test [11] is described as follows: Inhibition of rapamycin-induced autophagy in human MCF7 cells expressing eGFP-tagged LC3 incubated for 3 hrs in presence of chloroquine by Hoechst staining based fluorescence microscopic analysis. Format: functional, cell-based.
Test [12] in a line: Inhibition of starvation-induced autophagy in human MCF7 cells expressing eGFP-tagged LC3 incubated for 3 hrs in presence of chloroquine by automated fluorescence microscopy.
In test [13] the test system is T1, Discoidin domain-containing receptor 2 (Homo sapiens), Q16832 [N456S]. The test is described as follows: Inhibition of GST/His-tagged human recombinant DDR2 N456S mutant (422 to 855 residues) expressed in baculovirus expression system at 1 uM relative to control. The method, boiled down: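 Single-point kinase panel (SelectScreen) run with the compound at 1 μM. Activity is reported as percent inhibition.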

Test [14] deals with MCF7. The test is described as follows: Inhibition of mitochondrial complex IV in human MCF7 cells expressing LC3 by Seahorse XF plasma membrane permeabilizer analysis. In kind it is cell membranes. The procedure, abridged:
as §4

Test [15] concerns the target Cyclin-dependent kinase 19 (Homo sapiens) (UniProt Q9BWU1). The test is described as follows: Inhibition of GST-tagged human recombinant CDK11 (1 to 795 residues) expressed in baculovirus expression system at 1 uM relative to control. The method, boiled down: as §1
The test system of test [16] is MCF7. The test is described as follows: Inhibition of starvation-induced autophagy in human MCF7 cells assessed as reduction of LC3-II lipidation at 1 uM in presence of chloroquine by immunoblotting analysis. In kind it is functional, cell-based. The method, boiled down: as §3
The target in test [17] is T4, Inactive tyrosine-protein kinase PEAK1. The test is described as follows: Inhibition of PEAK1 (unknown origin) at 1 uM relative to control. The method, boiled down: as §1

T4 sequence (Q9H792 whole entry): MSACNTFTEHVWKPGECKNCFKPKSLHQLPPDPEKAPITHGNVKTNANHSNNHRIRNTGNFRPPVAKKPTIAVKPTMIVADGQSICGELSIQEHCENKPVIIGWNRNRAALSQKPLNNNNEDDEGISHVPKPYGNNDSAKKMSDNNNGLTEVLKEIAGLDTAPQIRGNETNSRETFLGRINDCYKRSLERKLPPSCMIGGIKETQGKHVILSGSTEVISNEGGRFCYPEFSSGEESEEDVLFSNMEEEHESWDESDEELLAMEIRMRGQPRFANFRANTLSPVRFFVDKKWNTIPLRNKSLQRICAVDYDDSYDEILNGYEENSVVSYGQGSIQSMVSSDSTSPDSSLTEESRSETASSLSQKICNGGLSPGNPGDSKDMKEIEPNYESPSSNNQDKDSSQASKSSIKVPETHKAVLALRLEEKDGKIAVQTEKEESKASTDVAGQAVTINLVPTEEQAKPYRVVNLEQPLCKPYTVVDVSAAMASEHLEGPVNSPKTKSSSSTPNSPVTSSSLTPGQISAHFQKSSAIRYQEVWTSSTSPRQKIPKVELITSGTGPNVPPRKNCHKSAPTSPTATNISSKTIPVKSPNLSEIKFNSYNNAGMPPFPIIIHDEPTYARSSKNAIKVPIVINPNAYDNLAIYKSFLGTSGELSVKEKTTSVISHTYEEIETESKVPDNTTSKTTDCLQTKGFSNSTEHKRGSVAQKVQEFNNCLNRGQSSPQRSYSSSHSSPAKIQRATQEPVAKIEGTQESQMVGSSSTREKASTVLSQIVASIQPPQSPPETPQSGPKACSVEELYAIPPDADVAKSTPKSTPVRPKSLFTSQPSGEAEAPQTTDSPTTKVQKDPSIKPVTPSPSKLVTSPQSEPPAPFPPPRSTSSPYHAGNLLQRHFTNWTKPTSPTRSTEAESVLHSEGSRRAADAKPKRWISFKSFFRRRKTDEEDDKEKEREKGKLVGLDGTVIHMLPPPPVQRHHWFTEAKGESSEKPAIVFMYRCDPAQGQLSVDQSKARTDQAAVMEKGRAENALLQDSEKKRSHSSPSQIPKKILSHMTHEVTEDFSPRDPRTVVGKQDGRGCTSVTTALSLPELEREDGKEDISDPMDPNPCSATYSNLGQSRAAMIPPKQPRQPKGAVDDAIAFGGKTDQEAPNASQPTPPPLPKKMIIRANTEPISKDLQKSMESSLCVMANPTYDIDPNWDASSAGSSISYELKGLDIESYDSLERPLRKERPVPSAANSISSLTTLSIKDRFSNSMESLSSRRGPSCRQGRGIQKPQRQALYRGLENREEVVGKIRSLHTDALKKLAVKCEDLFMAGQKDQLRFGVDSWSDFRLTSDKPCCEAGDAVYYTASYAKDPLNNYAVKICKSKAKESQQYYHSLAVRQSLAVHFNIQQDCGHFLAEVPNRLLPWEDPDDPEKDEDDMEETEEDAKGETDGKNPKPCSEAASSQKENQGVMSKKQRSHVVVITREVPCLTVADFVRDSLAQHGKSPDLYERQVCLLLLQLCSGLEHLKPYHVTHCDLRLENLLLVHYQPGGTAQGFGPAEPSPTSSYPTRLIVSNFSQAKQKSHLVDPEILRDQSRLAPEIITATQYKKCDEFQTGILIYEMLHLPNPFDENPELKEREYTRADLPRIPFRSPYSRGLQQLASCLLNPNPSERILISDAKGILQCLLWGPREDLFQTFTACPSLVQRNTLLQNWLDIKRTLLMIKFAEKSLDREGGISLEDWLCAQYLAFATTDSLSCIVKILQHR
Chain of Cyclin-dependent kinase 19 (Homo sapiens) (Q9BWU1 whole entry, the tested form may be a part): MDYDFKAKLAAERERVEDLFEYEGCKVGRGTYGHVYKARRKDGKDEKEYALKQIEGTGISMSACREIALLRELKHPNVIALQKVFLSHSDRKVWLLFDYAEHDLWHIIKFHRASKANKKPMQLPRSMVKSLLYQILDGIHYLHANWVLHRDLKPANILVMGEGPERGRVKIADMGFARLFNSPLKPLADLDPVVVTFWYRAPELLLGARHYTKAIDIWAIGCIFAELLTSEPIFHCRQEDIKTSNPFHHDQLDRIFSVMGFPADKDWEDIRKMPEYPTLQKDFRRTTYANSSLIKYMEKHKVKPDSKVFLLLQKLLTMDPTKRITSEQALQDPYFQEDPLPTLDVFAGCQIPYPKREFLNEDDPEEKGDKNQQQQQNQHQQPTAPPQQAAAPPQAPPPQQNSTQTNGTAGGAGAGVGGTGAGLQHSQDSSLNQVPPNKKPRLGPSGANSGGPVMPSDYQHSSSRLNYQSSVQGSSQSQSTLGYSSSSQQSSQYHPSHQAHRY

On to `O=C(c1ccc2c(c1)OCCO2)C1CCN(c2ncnc3sccc23)CC1`, for which the inhibition is 38% in [1]; 51% in test [2]; 33% in test [3]; “Dose-Dependent Effect” in the test filed under Bos taurus; 47% in test [5]; 68% in test [9]. Besides, the inhibition in test [13] is 58%; in test [15], 70%; in [17] it was 83%. In addition, the negative logarithm of the IC50 (pIC50) in test [4] is < 6.00; in [7] it was 6.21; in test [10], < 6.00; in [11], 6.74; in test [12] it was 7.70. Further, the inhibition entry in the test on HeLa, with HEK-293T, in the test on MCF7 [8] and in the test on MCF7 [16] was “Active” throughout. Moreover, the inhibition result with MCF7 [6] and in the test with MCF7 [14] was “inactive” throughout.
